Measurements published in PubChem BioAssay.
Records with an inconclusive call do not appear.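 Rule for the calls, unless noted: active = viability increase at or above a cutoff of the median across tested compounds plus 3 SD (cut at about 8.5% in these data, passing the limit was not always enough); inconclusive = some gains above the cutoff, reason not given; inactive = the rest.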

What was measured:
[1] = S. cerevisiae growth inhibition in permissive medium (OD615), pilot counter-assay for S. cerevisiae lifespan shortening project, permissive growth control (AID 705;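 active = growth inhibition above 25% in both replicates, a cutoff set 3 SD above the mean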); conditions: OD615, 24 h, at 10 µM, stronger effect = higher value
Procedure, shortened: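 assay system = Saccharomyces cerevisiae strain carrying genetically modified DeaD replicative-lifespan system | technique = absorbance (optical density) at 615 nm | buffer or medium = permissive raffinose/galactose medium | timing = cells pre-grown 4 h, then 24 h compound exposure, 30 °C humidified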

[2] = S. cerevisiae growth inhibition in restrictive medium, OD615, pilot screen, restrictive growth control, yeast lifespan reduction project (AID 706;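 active = growth inhibition above a set limit, 3 SD over mean compound inhibition, in both replicates, cut at about 43% in these data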;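 note: modified DeaD lifespan yeast strain shifted to restrictive glucose medium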); conditions: OD615, 48 h, at 10 µM, stronger effect = higher value
Procedure, shortened: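 System: modified S. cerevisiae. Buffer or medium: CSMM-D glucose medium. Incubation: 4 h pre-growth plus 48 h compound exposure, 30 °C. Detection: absorbance (optical density) measured at 615 nm.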

[3] = doxorubicin toxicity protection in MRP-1 cells – H69AR cells, CellTiter-Glo, duplicate, MRP-1 activator project, pilot screen (AID 807); conditions: H69AR viability with doxorubicin, CellTiter-Glo luminescence; at 10 µM; stronger effect = higher value;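 note: compound pretreatment 18-22 h then 72 h combined with doxorubicin; 0% = doxorubicin alone and 100% = vehicle without doxorubicin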
[4] = viability of HCT116 without oncogenic beta-catenin – human colon tumor cells, pilot screen (AID 823;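 active = cell viability at or below a set limit in both duplicate runs, the limit being the all-compound median minus 4 SD, cut at about 23% in these data, passing the limit was not always enough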;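 note: 0% = wells killed by 20 µM Hyamine and 100% = untreated DMSO cell wells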); conditions: HCT116 beta-catenin knockout viability, CellTiter-Glo, 60 h; at 10 µM; stronger effect = lower value
[5] = viability of PTEN-null HCT116 cells – cell-based, HCT116 clonal line, CellTiter-Glo, pilot screen (AID 824;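 active = viability at or below 27.92% in each of two runs, the all-compound median minus 4 SD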;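 note: 0% = 20 µM Hyamine control and 100% = vehicle cell control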); conditions: HCT116 PTEN-deleted viability, 60 h, at 10 µM, stronger effect = lower value
[6] = RAM pathway blockade in budding yeast – dse1pr::URA3 reporter, 5-FOA selection, pilot screen (AID 869;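 active = inhibition over a set limit, the all-compound mean plus 3 SD, in both replicate runs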;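 note: 0% = DMSO wells with no growth and 100% = 10 µM 1-NA-PP1 with full growth; RAM network block rescues cells from 5-FOA so hits raise OD615 growth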); conditions: S. cerevisiae dse1pr::URA3 5-FOA growth, OD615, 2 d; at 10 µM; stronger effect = higher value; strain carries analog-sensitive mutant Cbk1 kinase
[7] = RAM signaling pathway blockade in yeast – S. cerevisiae, Pdr1DBD-CYC8 efflux-inhibited sensitized strain, primary screen (AID 1298;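 active = RAM network inhibition above 8.4% in each of two replicates, 3 SD over the compound average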;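 note: 0% = DMSO untreated cells without growth and 100% = 10 µM 1-NA-PP1 full growth; higher means more yeast growth rescued from 5-FOA killing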); conditions: S. cerevisiae cbk1-as DSE1-URA3 strain, 5-FOA growth OD615, 2 d; at 50 µM; stronger effect = higher value

O=C(CSCCNS(=O)(=O)c1ccccc1)Nc1ccccc1
inactive: growth inhibition [1] -6.82% | growth inhibition [2] -4.2% | viability increase [3] -2.84% | viability [4] 91% | viability [5] 91.6% | inhibition [6] 1.77% | RAM network inhibition [7] 0.37%

O=C(/C=C\Nc1ccccn1)c1ccc(Cl)cc1
inactive: growth inhibition [1] -7.61% | growth inhibition [2] -36.4% | viability increase [3] 0.28% | viability [4] 83.5% | viability [5] 81.7% | inhibition [6] 2.68% | RAM network inhibition [7] 8.82%

O=C(O)CN(Cc1ccco1)S(=O)(=O)c1ccccc1
inactive: growth inhibition [1] -15.2% | growth inhibition [2] -13% | viability increase [3] -1.97% | viability [4] 95.7% | viability [5] 98.3% | inhibition [6] 2.67% | RAM network inhibition [7] 2.35%

Cc1cccc(NC(=O)CC2SC(=NC3CCCCC3)NC2=O)c1 (stereo not drawn)
inactive: growth inhibition [1] -5.5% | growth inhibition [2] -21.6% | viability increase [3] 0.92% | viability [4] 99.2% | viability [5] 94.9% | inhibition [6] 0.415% | RAM network inhibition [7] 4.77%

O=C1N2CN(C(c3ccccc3)c3ccccc3)CN=C2SC1(CO)CO
inactive: growth inhibition [1] -9.07% | growth inhibition [2] -4.68% | viability increase [3] -2.69% | viability [4] 62.9% | viability [5] 74.8% | inhibition [6] 1.88% | RAM network inhibition [7] 1.39%

CCn1c(=O)cc(N2CCC3(CC2)OCCO3)[nH]c1=O
inactive: growth inhibition [1] -15.1% | growth inhibition [2] -8.98% | viability increase [3] 0.57% | viability [4] 96.8% | viability [5] 93.2% | inhibition [6] 1.01% | RAM network inhibition [7] 1.74%

CCN(CC)S(=O)(=O)c1ccc(S(=O)(=O)N2CCN(CCC#N)CC2)cc1
inactive: growth inhibition [1] -8.46% | growth inhibition [2] -3.54% | viability increase [3] -1.58% | viability [4] 99.6% | viability [5] 94.7% | inhibition [6] 1.38% | RAM network inhibition [7] -1.32%

CCCN(CCC)CCNC(=O)Cn1cnc2sc(C)c(S(=O)(=O)N3CCOCC3)c2c1=O
inactive: growth inhibition [1] -0.07% | growth inhibition [2] -5.45% | viability increase [3] -2.63% | viability [4] 95.3% | viability [5] 98% | inhibition [6] 0.875% | RAM network inhibition [7] 2.96%

O=c1cc(N2CCOCC2)[nH]c(=O)n1Cc1ccc(F)cc1
inactive: growth inhibition [1] 5.3% | growth inhibition [2] -2.77% | viability increase [3] 0.52% | viability [4] 95.3% | viability [5] 99.1% | inhibition [6] 1.04% | RAM network inhibition [7] -0.98%

O=C(NCc1cccnc1)C1CC(=O)N(c2ccc(F)cc2)C1 (stereo not drawn)
inactive: growth inhibition [1] -18% | growth inhibition [2] -11.7% | viability increase [3] 1.27% | viability [4] 93.8% | viability [5] 101% | inhibition [6] 0.485% | RAM network inhibition [7] 2.83%

COc1ccc(CNC(=O)C2CCN(S(=O)(=O)c3cccc4cccnc34)CC2)cc1
inactive: growth inhibition [1] -9.14% | growth inhibition [2] 3.15% | viability increase [3] 0.11% | viability [4] 99.9% | viability [5] 92.2% | inhibition [6] 2.6% | RAM network inhibition [7] 2.66%

CSc1ccc(S(=O)(=O)Nc2ccc3c(c2)OCCO3)cc1
inactive: growth inhibition [1] -3.2% | growth inhibition [2] -11% | viability increase [3] -3.95% | viability [4] 62.2% | viability [5] 71.9% | inhibition [6] 1.67% | RAM network inhibition [7] -0.87%

COC(=O)CCC(=O)Nc1ccc(NC(=O)CCC(=O)OC)cc1
inactive: growth inhibition [1] -0.195% | growth inhibition [2] 0.195% | viability increase [3] -1.73% | viability [4] 103% | viability [5] 96.9% | inhibition [6] 1.73% | RAM network inhibition [7] 0.97%

CCc1ccc(C2CC(c3ccccc3Cl)Nc3nc(N)nn32)cc1 (stereo not drawn)
inactive: growth inhibition [1] 8.37% | growth inhibition [2] 26.1% | viability increase [3] -2.66% | viability [4] 95% | viability [5] 80.7% | inhibition [6] 0.86% | RAM network inhibition [7] 8.56%

COc1cccc2cc3c(=O)n(-c4ccccc4)nc-3oc12
inactive: growth inhibition [1] -29.6% | growth inhibition [2] -20.8% | viability increase [3] -7.1% | viability [4] 97.2% | viability [5] 92.1% | inhibition [6] 2.73% | RAM network inhibition [7] 3.19%

COc1cc(OC)c(C2Oc3nc(SC)nnc3-c3ccccc3N2C(C)=O)cc1OC (stereo not drawn)
inactive: growth inhibition [1] 4.06% | growth inhibition [2] -0.66% | viability increase [3] -4.95% | viability [4] 108% | viability [5] 108% | inhibition [6] 3.23% | RAM network inhibition [7] 1.75%

O=C(CSc1nnc(Cn2c(=O)sc3ccccc32)n1-c1ccccc1)NCc1ccco1
inactive: growth inhibition [1] -3.11% | growth inhibition [2] -1.47% | viability increase [3] -4.7% | viability [4] 99.5% | viability [5] 98.1% | inhibition [6] 1.22% | RAM network inhibition [7] 6%

O=C(Nc1ccccc1)c1ccccc1O
inactive: growth inhibition [1] 1.28% | growth inhibition [2] 13.7% | viability increase [3] -1.14% | viability [4] 92.2% | viability [5] 83.2% | inhibition [6] -0.42% | RAM network inhibition [7] -1.46%

CC1CCN(S(=O)(=O)c2ccc(NC(=O)c3cccs3)cc2)CC1
inactive: growth inhibition [1] -0.77% | growth inhibition [2] 5.38% | viability increase [3] -5.18% | viability [4] 85.5% | viability [5] 75.8% | inhibition [6] 0.115% | RAM network inhibition [7] 3.83%

Cc1nnc(-c2ccccc2)c[n+]1[O-]
inactive: growth inhibition [1] -6.06% | growth inhibition [2] -14.7% | viability increase [3] -2.16% | viability [4] 101% | viability [5] 95.2% | inhibition [6] 0.98% | RAM network inhibition [7] 0.63%

CCOc1ccc(N(CC(=O)Nc2ccc(C)cc2)S(=O)(=O)c2c(C)noc2C)cc1
inactive: growth inhibition [1] -18.5% | growth inhibition [2] -19.6% | viability increase [3] -3.45% | viability [4] 79.4% | viability [5] 67.4% | inhibition [6] 1.29% | RAM network inhibition [7] 4.04%

CCCOC(=O)C1=C(C)NC2=C(C(=O)CC(C)(C)C2)C1c1ccc(N(C)C)cc1 (stereo not drawn)
inactive: growth inhibition [1] -2.65% | growth inhibition [2] 0.07% | viability increase [3] -2.59% | viability [4] 90.8% | viability [5] 80.9% | inhibition [6] -0.505% | RAM network inhibition [7] 6.21%

O=C(c1cccc(C(=O)N2CCc3ccccc32)n1)N1CCc2ccccc21
inactive: growth inhibition [1] -9.26% | growth inhibition [2] -3.99% | viability increase [3] -5.2% | viability [4] 83.3% | viability [5] 84.4% | inhibition [6] 0.515% | RAM network inhibition [7] 6.13%

CCC(=O)N=c1sc2c(C)cc(C)cc2n1CC(=O)OC
inactive: growth inhibition [1] -9.96% | growth inhibition [2] -16.1% | viability increase [3] -0.83% | viability [4] 92.4% | viability [5] 88.7% | inhibition [6] 1.55% | RAM network inhibition [7] 2.76%
